Data on 19 compounds can be found in ChEMBL document CHEMBL1133165, “Synthesis and cytostatic activity of substituted 6-phenylpurine bases and nucleosides: application of the Suzuki-Miyaura cross-coupling reactions of 6-chloropurine derivatives with phenylboronic acids” (J Med Chem, 2000).

Some results are limits rather than exact numbers.

The test system of test [1] is L1210. Nature of the test: In vitro inhibition of cell growth (Cytostatic activity) of mouse leukemia L1210 cells (ATCC CCL 219); inhibition @ 10 uM/L. Type of test: functional.
Test [2] has as its system CCRF-CEM. Nature of the test: In vitro inhibition of cell growth (Cytostatic activity) of human T-lymphoblastoid CCRF-CEM cell line (ATCC CCL 119). It is filed as functional, cell-based. The essentials:
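CCRF-CEM cells grown in RPMI 1640 with L-glutamine (0.3 g/L) and 10% bovine serum, seeded at 10⁵ mL^-1. After 24 h at 37 °C under CO₂, compounds were added at five concentrations. Cells were counted with a cell counter 72 h after addition. IC50 values were derived from the counts.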

Test [3] relates to HeLa. Put plainly: In vitro inhibition of cell growth (Cytostatic activity) of human cervix carcinoma HeLa S3 cells (ATCC CCL 2.2). It is filed as functional, cell-based.
For test [4], the system named is L1210. Nature of the test: In vitro inhibition of cell growth (Cytostatic activity) of mouse leukemia L1210 cells (ATCC CCL 219). Type of test: functional, cell-based.
For test [5], the system named is HeLa. Put plainly: In vitro inhibition of cell growth (Cytostatic activity) of human cervix carcinoma HeLa S3 cells (ATCC CCL 2.2); inhibition @ 10 uM/L. It is filed as functional.
The subject of test [6] is CCRF-CEM. Put plainly: In vitro inhibition of cell growth (Cytostatic activity) of human T-lymphoblastoid CCRF-CEM cell line (ATCC CCL 119); inhibition @ 10 uM/L. Type of test: functional.

The Inhibition is the relative decrease from the control value, in per cent. Read a low Inhibition as a response near the control. The IC50 is the point on the concentration scale where inhibition reaches its midpoint. In turn, `CC(=O)OC[C@H]1O[C@@H](n2cnc3c(-c4ccc(F)c(F)c4)ncnc32)[C@H](OC(C)=O)[C@@H]1OC(C)=O` yielded an Inhibition in test [1] of under 20%. In addition, the concentration for half-maximal inhibition (IC50) in test [2] amounted to 8.3 µM; in test [3], 15 µM.

For the compound `OC[C@H]1O[C@@H](n2cnc3c(-c4ccccc4)ncnc32)[C@H](O)[C@@H]1O`, the concentration for half-maximal inhibition (IC50) in test [4] stood at 9 µM; in test [2], 0.7 µM; in test [3], 2.7 µM.

Consider `OC[C@H]1OC(n2cnc3c(-c4ccc(F)c(F)c4)ncnc32)[C@H](O)[C@@H]1O` (some centres not stated), for which the concentration for half-maximal inhibition (IC50) in test [4] stood at 20 µM; in test [2], 1.4 µM; in test [3] it was 2.5 µM.

With `COc1cccc(-c2ncnc3c2ncn3C2O[C@H](CO)[C@@H](O)[C@H]2O)c1` (some centres not stated), the IC50 in test [2] was 4.8 µM.

Consider `OC[C@H]1OC(n2cnc3c(-c4ccc(Cl)cc4)ncnc32)[C@H](O)[C@@H]1O` (some centres not stated), for which the figures for the IC50 in test [2] and in test [3] were 0.9 µM and 5 µM, respectively.

Consider `CC(=O)OC[C@H]1O[C@@H](n2cnc3c(-c4ccccc4C)ncnc32)[C@H](OC(C)=O)[C@@H]1OC(C)=O`, for which the Inhibition in test [1], in test [5] and in test [6] was under 20% in each case.

Consider `CC(=O)OC[C@H]1O[C@@H](n2cnc3c(-c4ccccc4)ncnc32)[C@H](OC(C)=O)[C@@H]1OC(C)=O`, for which the Inhibition in test [1] and in test [5] was under 20% each time. In test [2], the half-maximal inhibitory concentration (IC50) was 10.5 µM.

For `CCOc1ccc(-c2ncnc3c2ncn3C2O[C@H](CO)[C@@H](O)[C@H]2O)cc1` (some centres not stated), the half-maximal inhibitory concentration (IC50) in test [4] amounted to 2.5 µM; in test [2], 0.6 µM; in test [3], 5 µM.

In the case of `OC[C@H]1OC(n2cnc3c(-c4ccc(F)cc4)ncnc32)[C@H](O)[C@@H]1O` (some centres not stated), the results for the IC50 in test [4], in test [2] and in test [3] were 4.5 µM, 0.75 µM and 2.5 µM, respectively.

Take `Cc1ccc(-c2ncnc3c2ncn3C2O[C@H](CO)[C@@H](O)[C@H]2O)cc1` (some centres not stated): the IC50 in test [2] was 1.5 µM.

Take `COc1cccc(-c2ncnc3c2ncn3[C@@H]2O[C@H](COC(C)=O)[C@@H](OC(C)=O)[C@H]2OC(C)=O)c1`: the Inhibition in test [1], in test [5] and in test [6] was under 20% in each case.

For `Cc1ccccc1-c1ncnc2c1ncn2C1O[C@H](CO)[C@@H](O)[C@H]1O` (some centres not stated), the Inhibition in test [1], in test [5] and in test [6] was under 20% each time.

`CCOc1ccc(-c2ncnc3c2ncn3[C@@H]2O[C@H](COC(C)=O)[C@@H](OC(C)=O)[C@H]2OC(C)=O)cc1`: the Inhibition in test [1] and in test [5] was under 20% in each case. This compound also had a half-maximal inhibitory concentration (IC50) in test [2] of 3.8 µM.

As to `COc1ccc(-c2ncnc3c2ncn3[C@@H]2O[C@H](COC(C)=O)[C@@H](OC(C)=O)[C@H]2OC(C)=O)cc1`, the IC50 in test [4] amounted to 17 µM; in test [2], 4.3 µM; in test [3] it was 19 µM.

In the case of `CC(=O)OC[C@H]1O[C@@H](n2cnc3c(-c4ccc(C)cc4)ncnc32)[C@H](OC(C)=O)[C@@H]1OC(C)=O`, the Inhibition in test [1], in test [5] and in test [6] was under 20% throughout.

The compound `CC(=O)OC[C@H]1O[C@@H](n2cnc3c(-c4ccc(F)cc4)ncnc32)[C@H](OC(C)=O)[C@@H]1OC(C)=O` displayed an Inhibition in test [1] of under 20%. For the same compound, the half-maximal inhibitory concentration (IC50) was 4 µM in test [2] and 15 µM in test [3].

As to `CC(=O)OC[C@H]1O[C@@H](n2cnc3c(-c4ccc(F)cc4F)ncnc32)[C@H](OC(C)=O)[C@@H]1OC(C)=O`, the Inhibition in test [1], in test [5] and in test [6] was under 20% throughout.

Consider `CC(=O)OC[C@H]1O[C@@H](n2cnc3c(-c4ccc(Cl)cc4)ncnc32)[C@H](OC(C)=O)[C@@H]1OC(C)=O`, for which the Inhibition in test [1] and in test [5] was under 20% throughout. The same compound displayed an IC50 in test [2] of 4.3 µM.

Turning to `COc1ccc(-c2ncnc3c2ncn3C2O[C@H](CO)[C@@H](O)[C@H]2O)cc1` (some centres not stated), the results for the IC50 in test [4], in test [2] and in test [3] were 1.5 µM, 0.25 µM and 4.3 µM, respectively.
